# Source: ChEMBL document CHEMBL1144361, “Identification of chemokine receptor CCR4 antagonist” (Bioorg Med Chem Lett, 2005)
# Target: T1, C-C chemokine receptor type 4 (Homo sapiens, UniProt P51679)
# T1 sequence (P51679 whole entry): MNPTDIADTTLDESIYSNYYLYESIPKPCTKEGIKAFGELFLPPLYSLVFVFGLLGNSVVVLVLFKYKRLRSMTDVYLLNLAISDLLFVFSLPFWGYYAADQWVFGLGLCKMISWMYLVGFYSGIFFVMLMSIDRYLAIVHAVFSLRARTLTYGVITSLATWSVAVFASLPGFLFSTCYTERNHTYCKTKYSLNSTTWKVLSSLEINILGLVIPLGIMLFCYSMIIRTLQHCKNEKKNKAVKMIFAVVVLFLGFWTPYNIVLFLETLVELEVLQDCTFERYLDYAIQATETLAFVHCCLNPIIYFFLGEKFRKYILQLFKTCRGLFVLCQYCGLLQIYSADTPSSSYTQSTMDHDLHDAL
# Test: Inhibitory concentration against human C-C chemokine receptor type 4; range = 3.6-6.1 uM
# Outline: (§1)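 Whole-cell SPA binding: HEK293 stably expressing human CCR4, 4×10^4 cells/well on poly-L-lysine plates, cultured overnight at 37 °C. Compounds in DMSO (1%). Nonspecific defined with 100 nM unlabeled MDC. 15 min mixing, then 24 h at rt before counting.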
row,IC50,Compound
1,6.1 µM,CCN(CC)CCCC(C)Nc1nc(/C=C/c2ccccc2)nc2ccccc12 (stereo not given)

# Target: C-C chemokine receptor type 2 (Homo sapiens, UniProt P41597)
# Sequence (P41597 whole entry): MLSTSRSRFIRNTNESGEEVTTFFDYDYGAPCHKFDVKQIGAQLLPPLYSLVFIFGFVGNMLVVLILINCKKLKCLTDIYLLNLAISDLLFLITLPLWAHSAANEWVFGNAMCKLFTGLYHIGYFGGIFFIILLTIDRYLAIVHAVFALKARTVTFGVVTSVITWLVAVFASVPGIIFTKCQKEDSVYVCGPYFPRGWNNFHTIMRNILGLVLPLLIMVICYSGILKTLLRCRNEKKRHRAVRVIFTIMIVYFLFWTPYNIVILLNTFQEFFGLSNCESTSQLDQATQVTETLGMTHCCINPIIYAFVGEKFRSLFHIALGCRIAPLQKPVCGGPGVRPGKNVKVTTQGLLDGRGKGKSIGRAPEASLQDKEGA
# Test: Inhibitory concentration against C-C chemokine receptor type 2
row,IC50,Compound
1,> 10 µM,CCN(CC)CCCC(C)Nc1nccc(NCc2ccc(Cl)cc2Cl)n1 (stereo not given)

# Target: not listed separately
# Test: Inhibitory concentration against C-C chemokine receptor type 3
# Set-up: species or system Homo sapiens
row,IC50,Compound
1,2 µM,CCN(CC)CCCC(C)Nc1nccc(NCc2ccc(Cl)cc2Cl)n1 (stereo not given)

# Target: T1, C-C chemokine receptor type 4
# Test: Inhibitory concentration against human C-C chemokine receptor type 4
# Outline: as §1
row,Compound,IC50
1,CCN(CC)CCCC(C)Nc1ccnc(COc2cccc(OC)c2)n1 (stereo not given),> 30 µM
2,CCN(CC)CCCC(C)Nc1nc(CCc2ccccc2)nc2ccccc12 (stereo not given),2.4 µM
3,CCN(CC)CCCC(C)Nc1nc(COc2ccccc2)nc2ccccc12 (stereo not given),2 µM
4,CCN(CC)CCCC(C)Nc1ccnc(COc2ccccc2)c1 (stereo not given),> 30 µM
5,CCN(CC)CCCC(C)Nc1nc(C(=O)Nc2ccccc2)nc2ccccc12 (stereo not given),> 10 µM
6,CCN(CC)CCCC(C)Nc1nc(Cc2ccccc2)nc2ccccc12 (stereo not given),10 µM
7,CCN(CC)CCCC(C)Nc1nc(-c2ccccc2)nc2ccccc12 (stereo not given),> 25 µM
8,CCN(CC)CCCC(C)Nc1nc(-c2ccc3ccccc3c2)nc2ccccc12 (stereo not given),2.5 µM
9,CCN(CC)CCCC(C)Nc1ccnc(COc2ccc(F)cc2)c1 (stereo not given),18 µM
10,CCN(CC)CCCC(C)Nc1ccnc(COc2ccc(OC)cc2OC)n1 (stereo not given),> 30 µM
11,CCN(CC)CCCC(C)Nc1nc(CCCc2ccccc2)nc2ccccc12 (stereo not given),> 10 µM

# Next, values leading:
row,IC50,Compound
1,25 µM,CCN(CC)CCCC(C)Nc1ccnc(COc2cccc(Cl)c2)n1 (stereo not given)
2,2.8 µM,CCN(CC)CCCC(C)Nc1ccnc(OCc2ccc(Cl)cc2Cl)n1 (stereo not given)
3,> 10 µM,CC(C)CCCC(C)Nc1nccc(OCc2ccc(Cl)cc2Cl)n1 (stereo not given)
4,0.27 µM,CCN(CC)CCCC(C)Nc1nccc(NCc2ccc(Cl)cc2Cl)n1 (stereo not given)
5,8 µM,CCN(CC)CCCNc1nccc(OCc2ccc(Cl)cc2Cl)n1
6,3 µM,CCN(CC)CCCCNc1nccc(OCc2ccc(Cl)cc2Cl)n1
7,25 µM,CCN(CC)CCCC(C)Nc1ccnc(COc2cc(Cl)cc(Cl)c2)n1 (stereo not given)
8,17 µM,CCN(CC)CCCC(C)Nc1ccnc(COc2ccccc2Cl)c1 (stereo not given)
9,1.2 µM,CCN(CC)CCCC(C)Nc1ccnc(COc2ccc(Cl)cc2Cl)c1 (stereo not given)
10,4 µM,CCN(CC)CCCC(C)Nc1ccnc(COc2ccc(Cl)c(Cl)c2)c1 (stereo not given)
11,20 µM,CCN(CC)CCCC(C)Nc1ccnc(COc2ccc(Cl)cc2)c1 (stereo not given)
12,2 µM,CN(C)CCCCCNc1nccc(OCc2ccc(Cl)cc2Cl)n1
13,9 µM,CCN(CC)CCNc1nccc(OCc2ccc(Cl)cc2Cl)n1
14,1.5 µM,CCN(CC)CCCC(C)Nc1nccc(OCc2ccc(Cl)cc2Cl)n1 (stereo in doubt; 10a)
15,1.5 µM,CCN(CC)CCCC(C)Nc1nccc(OCc2ccc(Cl)cc2Cl)n1 (stereo in doubt; 11a)

# Target: C-X-C chemokine receptor type 3 (Homo sapiens) (UniProt P49682)
# Test: Inhibitory concentration against CXC chemokine receptor 3
row,IC50,Compound
1,> 30 µM,CCN(CC)CCCC(C)Nc1nccc(NCc2ccc(Cl)cc2Cl)n1 (stereo not given)
